Data from ChEMBL document CHEMBL1143241, “Development of potent, allosteric dual Akt1 and Akt2 inhibitors with improved physical properties and cell activity” (Bioorg Med Chem Lett, 2008).
Converted amounts (≈) assume the structure as drawn.

How the values were obtained:
[1] = Solubility at pH 7.4 in 98% saline; format: physicochemical
[2] = target: T1, RAC-alpha serine/threonine-protein kinase (Homo sapiens, UniProt P31749); experiment: Inhibition of Akt1
Summary of the method: (§1)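 In vitro enzyme inhibition assay following a previously reported protocol. Each IC50 is the average of at least three determinations.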

[3] = target: T2, RAC-beta serine/threonine-protein kinase (Homo sapiens, UniProt P31751); experiment: Inhibition of Akt2; summary of the method: as §1
[4] = target: T3, RAC-gamma serine/threonine-protein kinase (Homo sapiens, UniProt Q9Y243); experiment: Inhibition of Akt3
[5] = target: T1, RAC-alpha serine/threonine-protein kinase; experiment: Inhibition of Akt1 by cell-based IPKA assay
[6] = target: T2, RAC-beta serine/threonine-protein kinase; experiment: Inhibition of Akt2 by cell-based IPKA assay
[7] = target: T3, RAC-gamma serine/threonine-protein kinase; experiment: Inhibition of Akt3 by cell-based IPKA assay
[8] = Inhibition of PKA; summary of the method: as §1
[9] = Inhibition of PKC; summary of the method: as §1
[10] = target: T4, Serine/threonine-protein kinase Sgk1 (Homo sapiens, UniProt O00141); experiment: Inhibition of SGK; summary of the method: as §1
T4 sequence (O00141 whole entry): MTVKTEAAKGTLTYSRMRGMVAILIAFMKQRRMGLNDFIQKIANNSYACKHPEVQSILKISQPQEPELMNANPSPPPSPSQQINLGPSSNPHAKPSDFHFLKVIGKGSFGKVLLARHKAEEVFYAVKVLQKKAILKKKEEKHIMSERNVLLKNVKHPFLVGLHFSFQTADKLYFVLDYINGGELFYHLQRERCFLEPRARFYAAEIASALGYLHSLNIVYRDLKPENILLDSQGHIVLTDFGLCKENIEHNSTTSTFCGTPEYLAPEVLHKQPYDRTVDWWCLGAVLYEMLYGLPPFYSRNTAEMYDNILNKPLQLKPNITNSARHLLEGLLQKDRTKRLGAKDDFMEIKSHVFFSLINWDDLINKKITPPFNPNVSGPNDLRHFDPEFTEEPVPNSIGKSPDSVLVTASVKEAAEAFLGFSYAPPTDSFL

T2 sequence (P31751 whole entry): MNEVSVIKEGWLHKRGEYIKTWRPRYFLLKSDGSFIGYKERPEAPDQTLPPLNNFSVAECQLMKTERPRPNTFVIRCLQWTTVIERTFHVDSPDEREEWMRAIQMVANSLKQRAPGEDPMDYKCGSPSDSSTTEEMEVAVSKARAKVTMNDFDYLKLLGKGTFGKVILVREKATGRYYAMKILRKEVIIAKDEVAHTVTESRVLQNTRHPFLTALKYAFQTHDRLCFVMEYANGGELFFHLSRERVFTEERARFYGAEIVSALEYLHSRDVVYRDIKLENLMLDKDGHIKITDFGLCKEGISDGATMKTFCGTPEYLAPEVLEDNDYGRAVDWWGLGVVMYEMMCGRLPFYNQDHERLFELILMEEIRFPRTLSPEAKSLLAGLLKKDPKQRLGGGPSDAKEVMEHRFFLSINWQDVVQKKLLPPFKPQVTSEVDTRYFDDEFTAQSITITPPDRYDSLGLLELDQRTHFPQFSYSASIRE
T3 sequence (Q9Y243 whole entry): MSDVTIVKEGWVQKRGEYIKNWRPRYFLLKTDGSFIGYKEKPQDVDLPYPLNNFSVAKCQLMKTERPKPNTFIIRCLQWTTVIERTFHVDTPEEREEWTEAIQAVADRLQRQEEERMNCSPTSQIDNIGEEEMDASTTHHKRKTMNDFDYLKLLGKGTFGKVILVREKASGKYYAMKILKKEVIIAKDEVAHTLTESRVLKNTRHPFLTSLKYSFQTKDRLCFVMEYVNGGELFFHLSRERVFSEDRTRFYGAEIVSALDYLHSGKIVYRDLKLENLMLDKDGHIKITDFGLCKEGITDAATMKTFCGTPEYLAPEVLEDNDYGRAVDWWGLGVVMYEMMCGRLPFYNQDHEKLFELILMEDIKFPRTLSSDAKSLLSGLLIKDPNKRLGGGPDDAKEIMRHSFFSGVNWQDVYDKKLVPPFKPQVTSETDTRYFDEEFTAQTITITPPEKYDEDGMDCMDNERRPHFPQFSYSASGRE
T1 sequence (P31749 whole entry): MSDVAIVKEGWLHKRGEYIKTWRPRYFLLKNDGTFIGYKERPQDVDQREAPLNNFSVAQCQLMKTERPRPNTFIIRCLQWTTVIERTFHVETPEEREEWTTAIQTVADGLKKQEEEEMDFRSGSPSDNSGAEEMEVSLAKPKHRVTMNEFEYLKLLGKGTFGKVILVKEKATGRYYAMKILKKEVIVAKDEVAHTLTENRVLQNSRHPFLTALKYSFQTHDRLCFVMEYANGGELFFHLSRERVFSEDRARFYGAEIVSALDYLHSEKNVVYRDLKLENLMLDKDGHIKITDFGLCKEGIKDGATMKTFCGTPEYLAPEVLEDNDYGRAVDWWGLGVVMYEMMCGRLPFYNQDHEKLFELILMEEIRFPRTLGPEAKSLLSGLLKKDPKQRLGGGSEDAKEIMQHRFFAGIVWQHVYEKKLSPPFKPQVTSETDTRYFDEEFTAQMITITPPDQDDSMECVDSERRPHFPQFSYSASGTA

Structure (SMILES) | solubility [1] [mg/mL] | IC50 [2] [µM] | IC50 [3] [µM] | IC50 [4] [µM] | IC50 [5] [µM] | IC50 [6] [µM] | IC50 [7] [µM] | IC50 [8] [µM] | IC50 [9] [µM] | IC50 [10] [µM]
O=C(O)c1ccc2nc(-c3ccccc3)c(-c3ccc(CN4CCC(n5c(=O)[nH]c6ccccc65)CC4)cc3)nc2c1 | 18 (≈ 32.4 mM) | – | – | – | – | – | – | – | – | –
CCN(CC)CCNC(=O)c1ccc2nc(-c3ccc(CN4CCC(n5c(=O)[nH]c6ccccc65)CC4)cc3)c(-c3ccccc3)nc2c1 | 18 (≈ 27.5 mM) | 0.458 | 0.359 | 7.4 | 0.368 | 0.617 | 8 | > 50 | > 50 | > 50
O=c1[nH]c2ccccc2n1C1CCN(Cc2ccc(-c3nc4ccc(-c5nnn[nH]5)cc4nc3-c3ccccc3)cc2)CC1 | 18 (≈ 31.1 mM) | – | – | – | – | – | – | – | – | –
CCN(CC)CCNC(=O)c1ccc2nc(-c3ccccc3)c(-c3ccc(CN4CCC(n5c(=O)[nH]c6ccccc65)CC4)cc3)nc2c1 | 18 (≈ 27.5 mM) | 0.138 | 0.212 | 7.2 | 0.253 | 0.276 | > 10 | > 50 | > 50 | > 50
O=c1[nH]c2ccccc2n1C1CCN(Cc2ccc(-c3nc4cc(-c5nnn[nH]5)ccc4nc3-c3ccccc3)cc2)CC1 | 18 (≈ 31.1 mM) | – | – | – | – | – | – | – | – | –
O=C(O)c1ccc2nc(-c3ccc(CN4CCC(n5c(=O)[nH]c6ccccc65)CC4)cc3)c(-c3ccccc3)nc2c1 | 18 (≈ 32.4 mM) | – | – | – | – | – | – | – | – | –
